In the RNAGym collection of RNA variant scans (doi:10.1126/science.aae0568):
Variants at the floor of the assay were thinned out.

B1: tRNA (parent)
chain: GUUCCGUUGGCGUAAUGGUAACGCGUCUCCCUCCUAAGGAGAAGACUGCGGGUUCGAGUCCCGUACGGAACG

Variants of: B1
Test: yeast fitness relative to wild type (ratio to wild type); higher = fitter; tRNA-Arg(CCU), competitive growth, 37 C, YPD
Summary of the method: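 Genotype frequency changes were the basis for Darwinian fitness relative to wild type. The frequencies came from 100-nucleotide paired-end sequencing of gene amplicons from the start population and each end population of pooled yeast strains with tRNA-Arg(CCU) gene variants at the native locus. Competition ran in YPD at 37°C for 24 hours in six replicates, genotypes needed ≥ 100 starting reads, and estimates < 0.5 were set to 0.5.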

| Variant | yeast fitness |
| --- | --- |
| A21U C29U | 0.588 |
| A21U C29G | 0.561 |
| A21G G39A U54C A70C | ≤ 0.5 |
| A21U C27G U28C C30U U53G C61A | 0.78 |
| A21G C27G C29A G50A | ≤ 0.5 |
| A21C G23A G58C A65U | ≤ 0.5 |
| A21G U32A U47A | 0.556 |
| A21C C30G U54C C55G A70G | ≤ 0.5 |
| A21C U28C A45G | 0.603 |
| A21G A57U A70U | 0.582 |
| A21U C33G A42G G44A C61U C66U | ≤ 0.5 |
| A21C C34U C66U | ≤ 0.5 |
| A21G C33A C55A A65C A70C | ≤ 0.5 |
| A21U C31A C34A G39C C61A | ≤ 0.5 |
| A21C G58C C66U | ≤ 0.5 |
| A21C G48C | 0.788 |
| A21U C30U A36G G44A | ≤ 0.5 |
| A21G C61G C66G | ≤ 0.5 |
| A21G C29U G41C | 0.562 |
| A21G C27U A70G | 0.792 |
| A21C U47A G52C | 0.662 |
| A21C C33G G39A | ≤ 0.5 |
| A21G C22A A40U | ≤ 0.5 |
| A21C C46U A65U | 0.556 |

| Variant | yeast fitness |
| --- | --- |
| A21C C27U A45C C49U | ≤ 0.5 |
| A21C C34A | 0.605 |
| A21U C30U | 0.646 |
| A21U A43G G44C | ≤ 0.5 |
| A21U A36U G58A | ≤ 0.5 |
| A21G C22A A40U C61U | 0.507 |
| A21G G25C C61G G68U | ≤ 0.5 |
| A21C C46U G67A | 0.619 |
| A21C C27U G58C C62G | ≤ 0.5 |
| A21C C46U A69C | 0.668 |
| A21G C22U C30G G51A A69U | 0.551 |
| A21C C30A C62U A70U | ≤ 0.5 |
| A21C C27U U47A | 0.545 |
| A21C G23U | 0.714 |
| A21C U26A C31U | ≤ 0.5 |
| A21G G23A C27G A37U G44A C49U G63C | ≤ 0.5 |
| A21U A65G A70C | 0.56 |
| A21U A43G C62A | ≤ 0.5 |
| A21G G67A | 0.956 |
| A21G G67C | 0.865 |
| A21G C30A C55A | ≤ 0.5 |
| A21G G44C | 0.963 |
| A21C U59C | 0.777 |
| A21G G63U | 0.752 |

| Variant | yeast fitness |
| --- | --- |
| A21U C30U U32A G68C | ≤ 0.5 |
| A21C C34A A37G | 0.513 |
| A21G U35C A65U | ≤ 0.5 |
| A21G G25A G48C C62A | ≤ 0.5 |
| A21G G56A G67A | 0.654 |
| A21U A45U G51A C55G A65C | ≤ 0.5 |
| A21G A40C G50C | ≤ 0.5 |
| A21C C46G C49G | 0.655 |
| A21G A36G A65C | 0.664 |
| A21C C62U C66U | 0.533 |
| A21U C24U U26A A43U | 0.668 |
| A21U C29A U35A A43U C62U G68C | ≤ 0.5 |
| A21G G56C C62A | ≤ 0.5 |
| A21U A57C G58A A70C | ≤ 0.5 |
| A21G C29A C46U U59C | ≤ 0.5 |
| A21U A70C | 0.701 |
| A21G C49A G56A | 0.533 |
| A21C C29A G52A C55G A57C A69C | ≤ 0.5 |
| A21C C27U | 0.774 |
| A21U A42G G50C U59C | ≤ 0.5 |
| A21G G44C G63C | ≤ 0.5 |
| A21C C29U A57U C60U C62U C66U | 0.564 |
| A21C C49A A70G | 0.626 |
| A21G C34G A42U | ≤ 0.5 |

| Variant | yeast fitness |
| --- | --- |
| A21G A43U | 0.963 |
| A21U C27U C34A | 0.774 |
| A21G U32A | 0.661 |
| A21G U32G | 0.576 |
| A21U C33G A42G G44A | 0.541 |
| A21C C27G U28A C29U C34U C62U G63C | ≤ 0.5 |
| A21U C30G U32C | ≤ 0.5 |
| A21G C27A A37U G63C | ≤ 0.5 |
| A21G A42C G50A | 0.648 |
| A21C U26C A57U | ≤ 0.5 |
| A21C G68U | 0.789 |
| A21C G68A | 0.799 |
| A21G A36G G38C C49U | ≤ 0.5 |
| A21G G39C C46G | 0.627 |
| A21G U35C A36U A40U C55U A57C | ≤ 0.5 |
| A21U C24G U54G C55G C62U | ≤ 0.5 |
| A21G G25A G39C C62U | ≤ 0.5 |
| A21U C22U G48C A65G | ≤ 0.5 |
| A21U C24U A37C | 0.683 |
| A21G A40C C55A | ≤ 0.5 |
| A21G C24A A69U A70G | ≤ 0.5 |
| A21C C30U A43U G48C | ≤ 0.5 |
| A21C C29A G41A U54A | ≤ 0.5 |
| A21C U59A A65U | ≤ 0.5 |

| Variant | yeast fitness |
| --- | --- |
| A21U C22U C66U A69U | ≤ 0.5 |
| A21G C49G G56C | ≤ 0.5 |
| A21G C33A A65C A70C | 0.54 |
| A21G A45C A69U | 0.762 |
| A21G U53A U54A | ≤ 0.5 |
| A21G C22U C46U G56C | ≤ 0.5 |
| A21G U59A A69G | ≤ 0.5 |
| A21G C22A C62U C66A | ≤ 0.5 |
| A21C C29U A45U | 0.521 |
| A21G G25A A42C | 0.707 |
| A21U A42U A57G | 0.548 |
| A21U A36C C49A C62U A65U | ≤ 0.5 |
| A21U C27G C33U C34A | ≤ 0.5 |
| A21G C27G G63A | ≤ 0.5 |
| A21U C22U U59C | ≤ 0.5 |
| A21U C27A G41C G44A C55U C62G | 0.648 |
| A21G G50A | 1.14 |
| A21G G50C | 0.76 |
| A21U C33A | 0.578 |
| A21G A37C A43U | 0.618 |
| A21G A40G A42U U59G | ≤ 0.5 |
| A21G G23A C27U | 0.75 |
| A21G C29G G58C A70C | ≤ 0.5 |
| A21G U35G A37G A42G | ≤ 0.5 |

| Variant | yeast fitness |
| --- | --- |
| A21U C22U U32A G52C | ≤ 0.5 |
| A21C C34U C49U | ≤ 0.5 |
| A21G C27U G56C | 0.57 |
| A21G A43U G58C U59C | 0.67 |
| A21G A36G A40C A42C | ≤ 0.5 |
| A21G C22A C29A C61U | ≤ 0.5 |
| A21C G25C U26G C62A | ≤ 0.5 |
| A21G U59A U64A | ≤ 0.5 |
| A21G C34U G63U | ≤ 0.5 |
| A21C G23A C49A C60G G63A | ≤ 0.5 |
| A21C C27U A57G | 0.79 |
| A21C G44C G50A A57G G68C | ≤ 0.5 |
| A21U C31G U32A | 0.585 |
| A21U A40C A42U C49U G50C C66U | 0.578 |
| A21G C22G U53C C55G | 0.698 |
| A21U A42C C62G | ≤ 0.5 |
| A21G A40G A42C U53A U54C | ≤ 0.5 |
| A21C G23A G52C A57C | ≤ 0.5 |
| A21G C60G A70C | 0.579 |
| A21U A36G C49A | ≤ 0.5 |
| A21U C30U A42C C55U | ≤ 0.5 |
| A21G G50C G52C | ≤ 0.5 |
| A21G A37U C66U | ≤ 0.5 |
| A21G C27A A36U A40G G52C G67A | ≤ 0.5 |

| Variant | yeast fitness |
| --- | --- |
| A21U A40C A42U A43G C49U G50C C66U | ≤ 0.5 |
| A21G U28A A42C A57G C66A | 0.6 |
| A21U C31G | 0.842 |
| A21G C22G G25A G63A A69U | ≤ 0.5 |
| A21C U28G C33U C34U A43U G50A A69C | ≤ 0.5 |
| A21C G23U C62U A65G | ≤ 0.5 |
| A21G A42G | 0.714 |
| A21G C29G C46U C60U G67C | ≤ 0.5 |
| A21C U28G A43C G52C G67U | ≤ 0.5 |
| A21G G23A A57C A65C A70C | ≤ 0.5 |
| A21G C24U | 0.989 |
| A21U A42G | 0.583 |
| A21U A42U | 0.792 |
| A21G A36G C60U | 0.531 |
| A21U A43U | 0.901 |
| A21G C61G G67A | ≤ 0.5 |
| A21G C29G C62U | 0.651 |
| A21C U32C C34A | ≤ 0.5 |
| A21G G58C | 1.01 |
| A21C G58C | 0.84 |
| A21C U28A G50A | ≤ 0.5 |
| A21C U47C A65C | ≤ 0.5 |
| A21G C34G C55G | ≤ 0.5 |
